Consider three compounds from PMC3014451 (Bioorganic & medicinal chemistry, 2010).

For one data set, the system named is ALS. Conditions: ALS patients; ref v; cited from earlier work.
The nature of data set [1]: Microsomal stability. Conditions: human, liver microsomes, pH 7.4, CL’int, 37 °C, with NADPH. Format: in vitro ADME. A digest of the protocol:
(§1)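 Test compound at 5 μM, in duplicate, with liver microsomes (0.275 mg/mL protein) in 100 mM potassium phosphate, 3 mM MgCl2, 2 mM NADPH, pH 7.4, at 37 °C; a parallel control omits NADPH. Aliquots at 15 sec to 60 min quenched in acidified acetonitrile. Parent quantified by LC-MS/MS against haloperidol internal standard. k from 1/Y-weighted exponential fit; T1/2 = ln2/k.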

The nature of a further data set: Mouse plasma stability. Format: in vitro ADME. A digest of the protocol:
(§2)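 Samples were taken at 15 s, 10, 20, 40 and 60 min and precipitated with acetonitrile containing haloperidol as internal standard, then analysed by LC-MS/MS for analyte/internal standard peak-area ratio. The plasma ratio was divided by the PBS ratio at the same time point.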

A short description of data set [2]: Microsomal stability. It is filed as in vitro ADME. Conditions: mouse, liver microsomes. A digest of the protocol:
as §1

A short description of data set [3]: Aqueous solubility screen in PBS. Format: physicochemical. Conditions: PBS with 1% DMSO.
A short description of the next data set: PBS stability. It is filed as physicochemical. Conditions: 5 μM, 37 °C. A digest of the protocol: as §2
The subject of data set [4] is mutant G93A SOD1 aggregation in PC12 cells. Description: Mutant SOD1-induced cytotoxicity protection assay. It is filed as cell-based. Conditions: maximum cell viability in cytotoxicity protection assay.

≈ marks a conversion by molar mass, not a printed value.

Turning to `Nc1nc2ccc(OC(F)(F)F)cc2s1` [Riluzole], the “prolongation of patient life” value with ALS is reported as “two to three”.

The term CLint scaled denotes the rate of metabolic loss divided by the concentration. Higher therefore signals rapid turnover. As a reminder, the solubility is the concentration that dissolves in the medium under given conditions. A lower solubility goes with a poorly soluble substance. As for `Cc1cc(SCc2cc(=O)[nH][nH]2)c(Cl)cc1Cl` [compound 1, 5-((2,4-Dichloro-5-methylphenylthio)methyl)-1H-pyrazol-3(2H)-one], the CLint scaled at 5 μM amounted to 58.5 mL/min/kg in “Microsomal stability [1]”; 61.2 mL/min/kg in the data set “Microsomal stability [2]” (pH 7.4, CL’int No NADPH, without NADPH); 292 mL/min/kg in the data set “Microsomal stability [2]” (pH 7.4, CL’int, 5 μM, 37 °C, with NADPH). Also, in “Mouse plasma stability”, the “Recovery Plasma vs. PBS” value stood at 91%. For the same compound, in data set [3], the concentration in solution (solubility at 1 h) was 16.4 µg/mL (≈ 56.7 µM). The “PBS Amount Remaining at 60 min” value in the data set “PBS stability” worked out at 100%.

In the case of `C[C@@H]1C[C@H]2O[C@@H]2/C=C\C=C\C(=O)Cc2c(Cl)c(O)cc(O)c2C(=O)O1` [radicicol], the “efficacy (cell viability)” value in data set [4] was found to be 85%.
